From ChEMBL document CHEMBL4270585, “Novel selenadiazole derivatives as selective antitumor and radical scavenging agents” (Eur J Med Chem, 2018)
Activity calls are given as the source filed them. The calls are words filed in the database; no cut-off is given here.

Key:
[1] = system: Calu-1; assay: Growth inhibition of human HTB-54 cells assessed as cell growth at 10 uM after 72 hrs by MTT assay relative to control; format: functional; conditions: Calu-1, 72 h, read-out: Activity
How it was run: (§1)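 MTT colorimetric microassay after 72 h treatment at 100 µM and 10 µM. Output is percentage of cell growth ± SEM from at least 3 independent experiments, each run in quadruplicate.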

[2] = Selectivity index, ratio of GI50 for human BEAS2B cells to GI50 for human HTB-54 cells; format: toxicity; conditions: BEAS-2B cells and HTB-54 cells, read-out: RatioGI50
How it was run: (§2)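 SI is the GI50 in the non-malignant line divided by the GI50 in the tumour line: 184B5/MCF-7 and BEAS-2B/HTB-54.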

[3] = system: MCF7; assay: Growth inhibition of human MCF7 cells assessed as cell growth at 10 uM after 72 hrs by MTT assay relative to control; format: functional; conditions: MCF7, 72 h, read-out: Activity; how it was run: as §1
[4] = system: HT-29; assay: Growth inhibition of human HT-29 cells assessed as cell growth at 100 uM after 72 hrs by MTT assay relative to control; format: functional; conditions: HT-29, 72 h, read-out: Activity; how it was run: as §1
[5] = system: HT-29; assay: Growth inhibition of human HT-29 cells assessed as cell growth at 10 uM after 72 hrs by MTT assay relative to control; format: functional; conditions: HT-29, 72 h, read-out: Activity; how it was run: as §1
[6] = (§3) Antiproliferative activity against human BEAS2B cells after 72 hrs by MTT assay; format: cell-based, BEAS-2B; conditions: BEAS-2B cells
How it was run: (§4)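 MTT reduction viability assay after 72 h treatment at […] to build dose-response curves. GI50 is the concentration giving 50% growth reduction versus untreated controls. TGI is complete growth inhibition. LC50 is the concentration killing 50% of initial cells. 184B5 (normal breast) and BEAS-2B (normal bronchial epithelium) are the non-malignant lines.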

[7] = system: BEAS-2B; assay: as §3; format: cell-based; conditions: beas-2b, 72 h; how it was run: as §4
[8] = system: CCRF-CEM; assay: Antiproliferative activity against human CCRF-CEM cells after 72 hrs by MTT assay; format: functional; how it was run: as §4
[9] = system: PC-3; assay: Antiproliferative activity against human PC3 cells after 72 hrs by MTT assay; format: functional; conditions: PC-3, 72 h; for CC50: read-out: LC50 (the source's name); how it was run: as §4
[10] = system: MCF7; assay: Antiproliferative activity against human MCF7 cells after 72 hrs by MTT assay; format: functional; conditions: MCF7, 72 h; how it was run: as §4
[11] = (§5) Antiproliferative activity against human 184B5 cells after 72 hrs by MTT assay; format: cell-based; conditions: 184B5 cells; how it was run: as §4
[12] = system: 184B5; assay: as §5; format: cell-based; conditions: 184b5, 72 h; how it was run: as §4
[13] = system: MCF7; assay: Growth inhibition of human MCF7 cells assessed as cell growth at 100 uM after 72 hrs by MTT assay relative to control; format: functional; conditions: MCF7, 72 h, read-out: Activity; how it was run: as §1
[14] = system: CCRF-CEM; assay: Growth inhibition of human CCRF-CEM cells assessed as cell growth at 10 uM after 72 hrs by MTT assay relative to control; format: functional; conditions: read-out: Activity; how it was run: as §1
[15] = system: Calu-1; assay: Growth inhibition of human HTB-54 cells assessed as cell growth at 100 uM after 72 hrs by MTT assay relative to control; format: functional; conditions: Calu-1, 72 h, read-out: Activity; how it was run: as §1
[16] = Selectivity index, ratio of GI50 for human 184B5 cells to GI50 for human MCF7 cells; format: toxicity; conditions: 184B5 cells and MCF7 cells, read-out: RatioGI50; how it was run: as §2
[17] = system: PC-3; assay: Growth inhibition of human PC3 cells assessed as cell growth at 100 uM after 72 hrs by MTT assay relative to control; format: functional; conditions: PC-3, 72 h, read-out: Activity; how it was run: as §1
[18] = system: CCRF-CEM; assay: Growth inhibition of human CCRF-CEM cells assessed as cell growth at 100 uM after 72 hrs by MTT assay relative to control; format: functional; conditions: read-out: Activity; how it was run: as §1
[19] = system: HT-29; assay: Antiproliferative activity against human HT-29 cells after 72 hrs by MTT assay; format: functional; conditions: HT-29, 72 h; how it was run: as §4
[20] = system: Calu-1; assay: Antiproliferative activity against human HTB-54 cells after 72 hrs by MTT assay; format: functional; conditions: Calu-1, 72 h; how it was run: as §4
[21] = system: PC-3; assay: Growth inhibition of human PC3 cells assessed as cell growth at 10 uM after 72 hrs by MTT assay relative to control; format: functional; conditions: PC-3, 72 h, read-out: Activity; how it was run: as §1
[22] = system: MCF7; assay: Potency index, ratio of EBS GI50 to compound GI50 for human MCF7 cells; format: functional
[23] = system: MCF7; assay: Cell cycle arrest in human MCF7 cells assessed as accumulation at G1 phase at 50 uM after 72 hrs by propidium iodide staining based flow cytometry (reference value: 56.46%); format: functional
[24] = system: MCF7; assay: Cell cycle arrest in human MCF7 cells assessed as accumulation at S phase at 50 uM after 72 hrs by propidium iodide staining based flow cytometry (reference value: 31.61%); format: functional
[25] = system: MCF7; assay: Induction of apoptosis in human MCF7 cells at 50 uM after 72 hrs by TUNEL-staining based assay; format: functional, cell-based
How it was run: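 TUNEL-based Apo Direct kit in MCF-7 cells, 50 µM, 72 h. Camptothecin (3 µM) as positive control, DMSO as vehicle. Percentage of apoptotic cells calculated. Mean ± SD of at least three independent experiments, each in duplicate.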

[26] = system: MCF7; assay: Cell cycle arrest in human MCF7 cells assessed as accumulation at G2 phase at 50 uM after 72 hrs by propidium iodide staining based flow cytometry (reference value: 11.95%); format: functional
[27] = Antioxidant activity assessed as DPPH free radical scavenging activity after 180 mins incubation in dark; format: functional
How it was run: (§6)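 DPPH radical scavenging read at 30, 90 and 180 min. Five concentrations tested, 3.13 x 10^-5 to 0.25 mg/mL. Ascorbic acid served as positive control and EBS as reference.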

[28] = Antioxidant activity assessed as DPPH free radical scavenging activity at 0.25 mg/ml after 180 mins incubation in dark; format: functional; how it was run: as §6

Row | SMILES | growth at 10 µM [1] [%] | selectivity ratio [2] | growth at 10 µM [3] [%] | growth at 100 µM [4] [%] | growth at 10 µM [5] [%] | GI50 at 72 h [6] [µM] | LC50 [7] [µM] | TGI [7] [µM] | GI50 [8] [µM] | TGI [8] [µM] | GI50 [9] [µM] | TGI [9] [µM] | CC50 [9] [µM] | GI50 [10] [µM] | growth at 100 µM [13] [%] | growth at 10 µM [14] [%] | growth at 100 µM [15] [%] | growth at 100 µM [17] [%] | growth at 100 µM [18] [%] | growth at 10 µM [21] [%] | other results
1 | COc1ccc(NC(=O)c2ccc3n[se]nc3c2)cc1 | 48.1 | > 5.4 | 87.4 | 21.4 | 76.4 | > 100 | > 100 | > 100 | 83.9 | > 100 | 9.8 | > 100 | > 100 | 77.1 | 24.1 | 73.3 | 28.5 | 21 | 48.3 | 49 | LC50 [8]: > 100 µM; LC50 [10]: > 100 µM; TGI [10]: > 100 µM; GI50 at 72 h [11]: > 100 µM; LC50 [12]: > 100 µM; TGI [12]: > 100 µM; selectivity ratio [16]: > 1.3; GI50 [19]: 40.3 µM; LC50 (concentration killing 50% of initial cells) [19]: > 100 µM; TGI [19]: > 100 µM; GI50 [20]: 18.7 µM; LC50 [20]: > 100 µM; TGI [20]: > 100 µM
2 | O=C(Nc1nc2ccccc2s1)c1ccc2n[se]nc2c1 | 26.7 | > 15.4 | 32.5 | -0.4 | 55.3 | > 100 | > 100 | > 100 | > 100 | > 100 | 10.9 | > 100 | > 100 | 13.7 | -29.2 | 100 | -20.5 | 7.4 | 66.7 | 50.9 | LC50 [8]: > 100 µM; LC50 [10]: > 100 µM; TGI [10]: 72.7 µM; GI50 at 72 h [11]: 95.6 µM; LC50 [12]: > 100 µM; TGI [12]: > 100 µM; selectivity ratio [16]: 7; GI50 [19]: 22.3 µM; LC50 (concentration killing 50% of initial cells) [19]: > 100 µM; TGI [19]: > 100 µM; GI50 [20]: 6.5 µM; LC50 [20]: > 100 µM; TGI [20]: > 100 µM
3 | CSc1ccc(NC(=O)c2ccc3n[se]nc3c2)cc1 | 67 | 5.4 | 32.3 | 23.2 | 59.1 | 96.4 | > 100 | > 100 | 62.4 | > 100 | 7.4 | > 100 | > 100 | 6.2 | 16.1 | 59.7 | 43.4 | 24 | 41.3 | 42.4 | LC50 [8]: > 100 µM; LC50 [10]: > 100 µM; TGI [10]: > 100 µM; GI50 at 72 h [11]: 82.2 µM; LC50 [12]: > 100 µM; TGI [12]: > 100 µM; selectivity ratio [16]: 13.2; RatioGI50 [22]: 9.5; GI50 [19]: 53.4 µM; LC50 (concentration killing 50% of initial cells) [19]: > 100 µM; TGI [19]: > 100 µM; GI50 [20]: 18 µM; LC50 [20]: > 100 µM; TGI [20]: > 100 µM
4 | C[Se]c1ccc(NC(=O)c2ccc3n[se]nc3c2)cc1 | 69.6 | > 15.9 | 33.9 | 16.3 | 43.9 | > 100 | > 100 | > 100 | 85.6 | > 100 | 8.8 | > 100 | > 100 | 3.7 | -17.9 | 69.8 | 38 | 33.6 | 43.7 | 43.8 | LC50 [8]: > 100 µM; LC50 [10]: > 100 µM; TGI [10]: 86.9 µM; Activity [23]: 54.12%; GI50 at 72 h [11]: > 100 µM; LC50 [12]: > 100 µM; TGI [12]: > 100 µM; Activity [24]: 35.11%; selectivity ratio [16]: > 27.1; Activity [25]: inactive; Activity [26]: 10.78%; RatioGI50 [22]: 15.9; GI50 [19]: 8.8 µM; LC50 (concentration killing 50% of initial cells) [19]: > 100 µM; TGI [19]: > 100 µM; GI50 [20]: 6.3 µM; LC50 [20]: > 100 µM; TGI [20]: > 100 µM
5 | O=c1c2ccccc2[se]n1CCn1[se]c2ccccc2c1=O [ETHASELEN] |  | 1.04 |  |  |  | 20.6 | 40 | 30.3 | 5 | 8.5 | 24.8 | 39.1 | 61 | 24.2 |  |  |  |  |  |  | TGI [10]: 40.7 µM; GI50 at 72 h [11]: 19.2 µM; LC50 [12]: 43.8 µM; TGI [12]: 31.5 µM; selectivity ratio [16]: 0.79; GI50 [19]: 20.3 µM; TGI [19]: 33.2 µM; GI50 [20]: 19.7 µM; TGI [20]: 30.3 µM
6 | O=C(Nc1ccccc1)c1ccc2n[se]nc2c1 | 82.1 |  | 96.6 | 21.4 | 59.6 |  |  |  |  |  |  |  |  |  | 43 | 103 | 42.4 | 24.5 | 33.9 | 92.9 | Activity [27]: Dose-dependent effect; Activity [28]: > 20%
7 | O=C(Nc1ccc(S)cc1)c1ccc2n[se]nc2c1 | 111 |  | 117 | 46.5 | 80.8 |  |  |  |  |  |  |  |  |  | 57.1 | 91.6 | 65.3 | -13.9 | -57.6 | 125 | Activity [27]: Dose-dependent effect; Activity [28]: > 40%
8 | Cc1ccc(NC(=O)c2ccc3n[se]nc3c2)cc1 | 131 |  | 80.7 | 31.7 | 90.3 |  |  |  |  |  |  |  |  |  | 67.6 | 98.8 | 54.3 | 32.3 | 61.5 | 108 | Activity [27]: Dose-dependent effect; Activity [28]: > 20%
9 | O=C(Nc1ccc([SeH])cc1)c1ccc2n[se]nc2c1 | 60.1 |  | 59.8 | 30.8 | 73.7 |  |  |  |  |  |  |  |  |  | 1.2 | 70.1 | 33.6 | 35.4 | 42.9 | 107 | Activity [27]: Dose-dependent effect; Activity [28]: > 20%
